We go through ten molecules from ChEMBL document CHEMBL1121610, “Plant antitumor agents. 18. Synthesis and biological activity of camptothecin analogues” (J Med Chem, 1980).

The structures appear in SMILES notation. Converted amounts (≈) assume the structure as drawn. The source made the active and inactive calls. The calls are words filed in the database; no cut-off is given here.

In data set [1] the test system is P388. Nature of the data set: This is the dose at which optimal activity was observed against P-388 leukemia cells. In kind it is functional, Mus musculus. In outline:
(§1)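 In vivo P-388 lymphocytic leukemia (PS) assay run by National Cancer Institute contractors under standard protocols. Compounds were dosed over a range in mg/kg, and activity is reported as % T/C (treated vs control). The optimal dose and the lowest toxic dose were taken from the dose series, and a therapeutic index was tabulated from them.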

Data set [2] deals with P388. Briefly: Antileukemic activity against P-388 leukemia cells was measured at given dose range. In kind it is functional, Mus musculus. An outline of the steps: as §1
Data set [3] can be described thus: Therapeutic index was measured on P-388 leukemia cells against P-388 leukemia cells. In kind it is organism-based. Particulars: mouse, read-out: Therapeutic index. An outline of the steps: as §1
Data set [4] has as its system Mus musculus. Nature of the data set: Optimal activity expressed as percentage treated to that of control was measured in vivo against P-388 leukemia cells. The format is functional. An outline of the steps: as §1
Data set [5] can be described thus: In vitro cytotoxicity of compound was tested against 9KB cells. In kind it is functional. Particulars: Homo sapiens, read-out: ED50 (the source's name). An outline of the steps: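 Cytotoxicity against KB (9KB) cells was run in vitro at Research Triangle Institute under standard protocols. Potency is expressed as ED50 in μg/mL.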
Data set [6] relates to P388. Briefly: Lowest toxicity was observed at this dose against P-388 leukemia cells. In kind it is functional, Mus musculus. An outline of the steps: as §1
A short description of data set [7]: Therapeutic index was measured on P-388 leukemia cells. Particulars: mouse, read-out: Therapeutic index. An outline of the steps: as §1
In data set [8] the test system is Mus musculus. Nature of the data set: Optimal activity expressed as percentage treated to that of control was measured in vivo against P-388 leukemia cells; NA means inactive. In kind it is functional, organism-based. An outline of the steps:
as §1

A short description of data set [9]: Therapeutic index was measured on P-388 leukemia cells. Particulars: mouse, read-out: Therapeutic index. An outline of the steps: as §1

A word on the T/C: it is the ratio of treated to control. Molecule `CCCC1(O)C(=O)OCc2c1cc1n(c2=O)Cc2cc3cccnc3nc2-1` (stereo unspecified) registered a Dose with P388 [1] of 32 mg/kg. In the data set with P388 [2], this molecule registered a Dose range of 32 mg/kg. In addition, the selectivity ratio in data set [3] came to 2. In addition, the T/C with Mus musculus [4] was found to be 175%.
For `COCCC1(O)C(=O)OCc2c1cc1n(c2=O)Cc2cc3ccccc3nc2-1` (stereo unspecified), in [5], the EC50 amounted to 0.2 µg/mL (≈ 0.529 µM). Besides, the Dose with P388 [6] is 8 mg/kg; with P388 [1], 4 mg/kg. Moreover, in the data set on P388 [2], the Dose range turned out to be 8 mg/kg. Further, the selectivity ratio in data set [7] was 2. Also, the T/C in the data set on Mus musculus [4] amounted to 160%.
Turning to `CCC1(O)C(=O)OCc2c1cc1n(c2=O)Cc2cc3ccccc3nc2-1` (stereo unspecified), in data set [5], the EC50 was found to be 0.1 µg/mL (≈ 0.287 µM). Besides, the Dose with P388 [6] turned out to be 16 mg/kg; with P388 [1] it was 8 mg/kg. This molecule displayed a Dose range in the data set on P388 [2] of 16 mg/kg. Moreover, in data set [7], the selectivity ratio amounted to 8. The same molecule registered a T/C in the data set with Mus musculus [4] of 222%.
On to `CCN(CC)CCOc1ccc2nc3c(cc2c1)Cn1c-3cc2c(c1=O)COC(=O)[C@]2(O)CC.Cl`, for which the EC50 in data set [5] is greater than 1 µg/mL. The Dose with P388 [1] is 32 mg/kg. The molecule further showed a Dose range in the data set on P388 [2] of 32 mg/kg. Besides, in data set [3], the selectivity ratio stood at 16. This molecule registered a T/C in the data set on Mus musculus [4] of 234%.
In the case of `CC[C@@]1(O)C(=O)OCc2c1cc1n(c2=O)Cc2cc3cc(OCC(=O)[O-])ccc3nc2-1.[Na+]`, in data set [5], the EC50 was greater than 1 µg/mL. Further, the T/C entry in the data set with Mus musculus [8] was “inactive”. Also, the Dose range in the data set with P388 [2] is 32 mg/kg.
As for `CC[C@@](O)(C(=O)[O-])c1cc2n(c(=O)c1CO)Cc1cc3ccccc3nc1-2.[Na+]`, the Dose in the data set with P388 [6] turned out to be 80 mg/kg; with P388 [1], 40 mg/kg. Further, the Dose range in the data set on P388 [2] was 8 mg/kg. In data set [7], the selectivity ratio turned out to be 4. Further, in the data set with Mus musculus [4], the T/C is recorded as 212%.
Take `CCC1(O)C(=O)OCc2c1cc1n(c2=O)Cc2cc3cc4ccccc4cc3nc2-1` (stereo unspecified): in data set [5], the EC50 is 0.2 µg/mL (≈ 0.502 µM). Besides, in the data set on P388 [1], the Dose was 16 mg/kg. Moreover, in the data set on P388 [2], the Dose range is 32 mg/kg. Besides, in [3], the selectivity ratio was 4. The T/C with Mus musculus [4] came to 198%.
As for `CC[C@@]1(O)C(=O)OCc2c1cc1n(c2=O)Cc2cc3ccccc3nc2-1` [CAMPTOTHECIN], the Dose in the data set with P388 [6] amounted to 8 mg/kg; in the data set on P388 [1] it was 4 mg/kg. Further, in the data set on P388 [2], the Dose range worked out at 8 mg/kg. For the same molecule, the selectivity ratio in data set [9] is 8. Besides, the T/C in the data set on Mus musculus [4] came out at 197%.
For the molecule `CC[C@@]1(O)C(=O)OCc2c1cc1n(c2=O)Cc2cc3cc(OC)ccc3nc2-1`, the EC50 in [5] came out at 0.02 µg/mL (≈ 0.0529 µM). The Dose in the data set with P388 [6] came out at 1 mg/kg; in the data set with P388 [1] it was 0.5 mg/kg. For the same molecule, the Dose range in the data set with P388 [2] turned out to be 4 mg/kg. Also, in data set [7], the selectivity ratio was 1. For the same molecule, the T/C in the data set on Mus musculus [4] was 145%.
Consider `CC[C@@]1(O)C(=O)OCc2c1cc1n(c2=O)Cc2cc3cc(O)ccc3nc2-1` [HYDROXYCAMPTOTHECIN], for which the EC50 in [5] is 0.02 µg/mL (≈ 0.0549 µM). In addition, the results for the Dose in the data set with P388 [6] and in the data set on P388 [1] were 8 mg/kg and 4 mg/kg, respectively. The molecule also had a Dose range in the data set with P388 [2] of 8 mg/kg. Further, in data set [7], the selectivity ratio stood at 8. The T/C in the data set on Mus musculus [4] came to 314%.
